Laboratory results as given in ChEMBL document CHEMBL1949512, “RO4383596, an orally active KDR, FGFR, and PDGFR inhibitor: synthesis and biological evaluation” (Bioorg Med Chem, 2005).

Experiments:
Ephrin type-B receptor 3 = molecular target: T1, Ephrin type-B receptor 3 (Homo sapiens, UniProt P54753); assay: Inhibition of EphB3
T1 sequence (P54753 whole entry): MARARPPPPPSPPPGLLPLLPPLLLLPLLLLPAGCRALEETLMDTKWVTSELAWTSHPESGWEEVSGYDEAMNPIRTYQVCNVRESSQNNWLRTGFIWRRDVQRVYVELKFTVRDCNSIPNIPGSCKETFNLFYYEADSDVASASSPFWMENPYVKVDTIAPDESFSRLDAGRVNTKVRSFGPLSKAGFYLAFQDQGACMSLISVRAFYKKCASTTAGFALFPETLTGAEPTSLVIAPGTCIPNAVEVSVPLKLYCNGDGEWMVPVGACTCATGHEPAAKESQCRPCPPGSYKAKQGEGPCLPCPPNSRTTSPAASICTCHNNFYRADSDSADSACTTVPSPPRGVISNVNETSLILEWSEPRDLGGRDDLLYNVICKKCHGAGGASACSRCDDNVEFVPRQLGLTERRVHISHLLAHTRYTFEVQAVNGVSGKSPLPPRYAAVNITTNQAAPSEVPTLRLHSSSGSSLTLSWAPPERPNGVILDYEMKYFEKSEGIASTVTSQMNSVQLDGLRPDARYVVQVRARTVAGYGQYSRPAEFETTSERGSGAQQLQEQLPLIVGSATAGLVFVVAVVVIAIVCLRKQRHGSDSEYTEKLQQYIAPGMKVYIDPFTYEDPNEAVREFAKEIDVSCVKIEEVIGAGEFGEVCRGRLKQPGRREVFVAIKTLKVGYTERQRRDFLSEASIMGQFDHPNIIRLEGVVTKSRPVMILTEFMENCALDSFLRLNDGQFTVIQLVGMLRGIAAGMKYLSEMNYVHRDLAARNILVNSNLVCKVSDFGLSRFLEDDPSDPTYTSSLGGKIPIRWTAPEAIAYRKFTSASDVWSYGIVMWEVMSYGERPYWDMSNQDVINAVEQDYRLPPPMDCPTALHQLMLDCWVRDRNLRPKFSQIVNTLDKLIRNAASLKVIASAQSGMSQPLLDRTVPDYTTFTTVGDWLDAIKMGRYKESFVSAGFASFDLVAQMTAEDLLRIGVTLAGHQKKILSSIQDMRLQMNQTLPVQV

[1] = molecular target: Cyclin-dependent kinase 1/cyclin B1 (Homo sapiens, UniProt P06493); assay: Inhibition of CDK1/cyclin B by IMAP assay; assay type: protein-complex assay
Summary of the method: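 IMAP fluorescence-polarization assay, in which phosphorylated fluorescent peptide substrates bind immobilized metal beads. Reactions ran at ATP three times Km.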

HUVEC [2] = assay: Antiangiogenic activity in HUVEC assessed as inhibition of VEGF-induced cell proliferation; conditions: Homo sapiens
HUVEC [3] = assay: Antiangiogenic activity in HUVEC assessed as inhibition of bFGF-induced cell proliferation; conditions: Homo sapiens
RKO = assay: Antiproliferative activity against human RKO cells
[4] = Volume of distribution at steady state in athymic nude mouse at 10 mg/kg, iv; assay type: ADME, organism-based; design: dose 10 mg/kg, route intravenous; conditions: in vivo, read-out: Vdss
Summary of the method: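 Athymic nude mice given single 10 mg/kg iv dose in 2% DMA, 10% PEG400, 88% of 40% HPBCD in water, 0.2 mL. Blood at 1, 5, 15, 30 min and 1, 2, 4, 8, 16, 24 h; EDTA plasma, LC-MS/MS. Composite Vdss by non-compartmental analysis.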

[5] = Cmax in athymic nude mouse at 50 mg/kg, po; assay type: ADME, organism-based; design: dose 50 mg/kg, route oral; conditions: in vivo
Summary of the method: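 Athymic nude mice received one dose, either iv 10 mg/kg in 2% DMA/10% PEG400/88% of 40% HPBCD in water, or po 50 mg/kg in 2% Klucel LF/0.1% Tween 80. Retro-orbital or terminal cardiac blood was drawn from 1 min (iv) or 5 min (po) to 24 h into EDTA. Plasma was analysed by LC-MS/MS. Composite parameters were obtained by non-compartmental analysis, with AUC extrapolated to infinity.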

[6] = AUC in Wistar rat at 5 mg/kg, iv; assay type: ADME, organism-based; design: dose 5 mg/kg, route intravenous; conditions: plasma
Summary of the method: (§1)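 Wistar rats received one dose, either iv 5 mg/kg via femoral arterial catheter (2% DMA/10% PEG400/88% of 40% HPBCD) or po 50 mg/kg (2% Klucel LF/0.1% Tween 80). Blood came from an implanted jugular catheter, up to 24 h (iv) or 48 h (po), into EDTA. Plasma LC-MS/MS; individual non-compartmental parameters were averaged.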

[7] = Cmax in Wistar rat at 50 mg/kg, po; assay type: ADME, organism-based; design: dose 50 mg/kg, route oral; conditions: in vivo; summary of the method: as §1
Mus musculus [8] = assay: Dose normalized AUC in C57/BL6 mouse at 25 mg/kg, po bid for 5 days; assay type: ADME, organism-based; design: dose 25 mg/kg, route oral; conditions: in vivo, 120 h
Summary of the method: (§2)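 Female C57/BL6 mice were dosed orally twice daily for 5 days with a suspension in 2% Klucel LF/0.1% Tween 80 in water. Six mice per dose were split into two subgroups of three, each sampled at alternate time points. Retro-orbital blood was taken at 0, 1, 4 and 8 h post-dose into EDTA, and plasma was analysed by LC-MS/MS. Parameters come from mean concentrations; AUC0–8h by linear trapezoidal rule; Cmax and Tmax as observed.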

[9] = Tmax in C57/BL6 mouse at 25 mg/kg, po bid for 5 days; assay type: ADME, organism-based; design: dose 25 mg/kg, route oral; conditions: in vivo; summary of the method: as §2
Mus musculus [10] = assay: Dose normalized AUC in C57/BL6 mouse at 50 mg/kg, po bid for 5 days; assay type: ADME, organism-based; design: dose 50 mg/kg, route oral; conditions: in vivo, 120 h; summary of the method: as §2
[11] = AUC in C57/BL6 mouse at 100 mg/kg, po bid for 5 days; assay type: ADME, organism-based; design: dose 100 mg/kg, route oral; conditions: plasma; summary of the method: as §2
Mus musculus [12] = assay: Dose normalized AUC in C57/BL6 mouse at 100 mg/kg, po bid for 5 days; assay type: ADME, organism-based; design: dose 100 mg/kg, route oral; conditions: in vivo, 120 h; summary of the method: as §2
[13] = Cmax in C57/BL6 mouse at 100 mg/kg, po bid for 5 days; assay type: ADME, organism-based; design: dose 100 mg/kg, route oral; conditions: in vivo; summary of the method: as §2
[14] = AUC in […] mouse at 100 mg/kg, po; assay type: ADME, organism-based; design: dose 100 mg/kg, route oral; conditions: plasma
Summary of the method: (§3)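 A separate group of female mice received one 100 mg/kg oral dose. Median PK parameters were calculated for that cohort.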

[15] = Tmax in […] mouse at 100 mg/kg, po; assay type: ADME, organism-based; design: dose 100 mg/kg, route oral; conditions: in vivo; summary of the method: as §3
Mus musculus [16] = assay: Antiangiogenic activity in C57/BL6 mouse cornea assessed as inhibition of VEGF-induced angiogenesis at 50 mg/kg, po bid for 7 days by corneal pocket assay relative to control; assay type: functional; conditions: 168 h
Summary of the method: (§4)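 VEGF-impregnated pellets were implanted in corneas of female C57/BL6 mice aged 5–7 weeks. Oral twice-daily dosing started the same day and ran 7 days. The area of vascularization was then quantitated relative to animals given vehicle (2% Klucel LF, 0.1% Tween 80 in water).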

Mus musculus [17] = assay: Antiangiogenic activity in C57/BL6 mouse cornea assessed as inhibition of VEGF-induced angiogenesis at 100 mg/kg, po bid for 7 days by corneal pocket assay relative to control; assay type: functional; conditions: 168 h; summary of the method: as §4
Mus musculus [18] = assay: Antiangiogenic activity in C57/BL6 mouse cornea assessed as inhibition of bFGF-induced angiogenesis at 25 mg/kg, po bid for 5 days by corneal pocket assay relative to control; assay type: functional; conditions: 120 h
Summary of the method: (§5)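 bFGF-impregnated pellets were implanted in corneas of female C57/BL6 mice aged 5–7 weeks. Oral dosing twice daily began the same day for 5 days. The neovascularized area was quantitated against vehicle-treated animals (2% Klucel LF, 0.1% Tween 80 in water).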

Mus musculus [19] = assay: Antiangiogenic activity in C57/BL6 mouse cornea assessed as inhibition of bFGF-induced angiogenesis at 50 mg/kg, po bid for 5 days by corneal pocket assay relative to control; assay type: functional; conditions: 120 h; summary of the method: as §5

Cyclin-dependent kinase 1/cyclin B1, sequence (P06493 whole entry): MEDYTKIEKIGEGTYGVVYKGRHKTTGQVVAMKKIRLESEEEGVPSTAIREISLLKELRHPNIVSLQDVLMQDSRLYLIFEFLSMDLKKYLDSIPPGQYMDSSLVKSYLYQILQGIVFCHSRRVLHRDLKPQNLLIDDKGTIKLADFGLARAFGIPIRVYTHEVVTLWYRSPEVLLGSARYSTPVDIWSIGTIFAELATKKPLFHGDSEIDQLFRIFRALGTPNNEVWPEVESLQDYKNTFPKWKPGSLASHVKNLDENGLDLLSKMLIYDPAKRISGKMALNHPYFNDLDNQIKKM
Cyclin-dependent kinase 1/cyclin B1, sequence (P14635 whole entry, further chain): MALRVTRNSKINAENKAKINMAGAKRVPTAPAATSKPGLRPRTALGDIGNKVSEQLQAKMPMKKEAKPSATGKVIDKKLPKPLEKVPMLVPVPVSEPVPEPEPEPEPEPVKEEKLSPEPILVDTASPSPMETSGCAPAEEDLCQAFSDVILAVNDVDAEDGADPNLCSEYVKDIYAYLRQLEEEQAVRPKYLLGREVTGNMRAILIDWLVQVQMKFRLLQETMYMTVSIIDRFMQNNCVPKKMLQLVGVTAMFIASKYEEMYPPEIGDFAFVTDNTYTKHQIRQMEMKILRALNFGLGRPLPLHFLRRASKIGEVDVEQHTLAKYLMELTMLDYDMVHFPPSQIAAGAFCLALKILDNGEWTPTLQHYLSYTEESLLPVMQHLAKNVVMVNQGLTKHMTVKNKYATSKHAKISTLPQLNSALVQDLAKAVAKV

IC50 (Ephrin type-B receptor 3): 1090 nM
IC50 [1]: > 125 µM
Vd [4]: 1.9 L/kg
Cmax [5]: 16500 ng/mL
AUC [6]: 4010 ng·h/mL
Cmax [7]: 7180 ng/mL
AUC/dose (Mus musculus [8]): 1199 ng·h/mL/mg/kg
Tmax [9]: 30 min
AUC/dose (Mus musculus [10]): 1510 ng·h/mL/mg/kg
AUC at 120 h [11]: 150 µg·h/mL
AUC/dose (Mus musculus [12]): 1458 ng·h/mL/mg/kg
Cmax [13]: 47700 ng/mL
AUC [14]: 146 µg·h/mL
Tmax [15]: 30 min
Compound: COc1ccc(N2Cc3cnc(Nc4ccccc4)nc3N([C@@H]3CC[C@@H](O)C3)C2=O)cc1 (racemic)
IC50 (HUVEC [2]): 68 nM
IC50 (HUVEC [3]): 150 nM
IC50 (RKO): 2300 nM
inhibition in vivo at 50 mg/kg (Mus musculus [16]): 91%
inhibition in vivo at 100 mg/kg (Mus musculus [17]): 99%
inhibition in vivo at 25 mg/kg (Mus musculus [18]): 72%
inhibition in vivo at 50 mg/kg (Mus musculus [19]): 80%
